Reference: ChEMBL document CHEMBL1123269, “Synthesis and antitumor activity of certain 3-beta-D-ribofuranosyl-1,2,4-triazolo[3,4-f]-1,2,4-triazines related to formycin prepared via ring closure of a 1,2,4-triazine precursor” (1986)

Assays:
Type in all cases: functional
CCRF-CEM [1] = assay: Concentration that produced 50% inhibition of CCRF-CEM leukemia tumor cell growth was determined; settings: Homo sapiens, read-out: ID50 (the source's name)
Method in brief: (§1)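 Assay in CCRF-CEM human T-lymphoblastic leukemia cells (mycoplasma-free; suspension in RPMI-1640, 10% fetal bovine serum, 20 mM Hepes). Seeded at 5 × 10⁴ cells/mL with compound at 0.1–100 μM final in 0.5-log steps, triplicate, for 92 h at 37 °C in humidified 5% CO₂. Electronic cell count gave growth as % of control (Me₂SO-matched where relevant). ID₅₀ was taken from the plot.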

L1210 [2] = assay: Concentration that produced 50% inhibition of L1210 leukemia tumor cell growth was determined; settings: Mus musculus, read-out: ID50 (the source's name)
Method in brief: (§2)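 L1210 murine lymphocytic leukemia cells, mycoplasma-free, grown in suspension in RPMI-1640 with 10% fetal bovine serum and 20 mM Hepes. Inoculum 5 × 10⁴ cells/mL with compound at 0.1–100 μM final (0.5-log steps), in triplicate. Incubated 48 h at 37 °C, humidified 5% CO₂. Growth was measured by Coulter count as % of untreated control, or of a matched Me₂SO control. ID₅₀ was read from the %-control vs concentration plot.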

[3] = Concentration that produced 50% inhibition of WIL2 leukemia tumor cell growth was determined; settings: Homo sapiens, read-out: ID50 (the source's name)
Method in brief: (§3)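 WIL2 human B-lymphoblastic leukemia cells were kept mycoplasma-free in suspension culture in RPMI-1640 with 10% fetal bovine serum and 20 mM Hepes. Triplicate wells held 5 × 10⁴ cells/mL and compound at 0.1–100 μM final (0.5-log dilutions), for 72 h at 37 °C in 5% CO₂. Coulter cell counts gave growth as % of untreated or Me₂SO-matched controls. ID₅₀ came from the concentration plot.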

L1210 [4] = assay: Concentration that produced 50% inhibition of L1210 leukemia tumor cell growth was determined at 100 uM; settings: Mus musculus; method in brief: as §2
[5] = Concentration that produced 50% inhibition of WIL2 leukemia tumor cell growth was determined at 100 uM; settings: Homo sapiens; method in brief: as §3
CCRF-CEM [6] = assay: Concentration that produced 50% inhibition of CCRF-CEM leukemia tumor cell growth was determined at 100 uM; settings: Homo sapiens; method in brief: as §1

Row | IC50 (CCRF-CEM [1]) [µM] | IC50 (L1210 [2]) [µM] | Compound | IC50 [3] [µM] | inhibition at 100 µM (L1210 [4]) [%] | inhibition at 100 µM [5] [%] | inhibition at 100 µM (CCRF-CEM [6]) [%]
1 | 8.4 | 31.6 | O=C1N=CN=C2C([C@@H]3O[C@H](CO)[C@@H](O)[C@H]3O)=NNC12 (stereo partly drawn) | 7.5 | – | – | –
2 | 67 | – | Nc1nn2c([C@@H]3O[C@H](CO)[C@@H](O)[C@H]3O)nnc2c(=S)[nH]1 | – | – | – | –
3 | – | 7 | O=c1[nH]cnn2c([C@@H]3O[C@H](CO)[C@@H](O)[C@H]3O)nnc12 | 15 | – | – | –
4 | 5 | 6.3 | Nc1ncnn2c([C@@H]3O[C@H](CO)[C@@H](O)[C@H]3O)nnc12 | 7.3 | – | – | –
5 | 44.7 | 16.3 | Nc1nc(N)c2nnc([C@@H]3O[C@H](CO)[C@@H](O)[C@H]3O)n2n1 | 45.8 | – | – | –
6 | – | – | Nc1nn2c([C@@H]3O[C@H](CO)[C@@H](O)[C@H]3O)nnc2c(=O)[nH]1 | – | 47 | 35 | 30
7 | 6.1 | 27.6 | Nc1ncnc2c([C@@H]3O[C@H](CO)[C@@H](O)[C@H]3O)[nH]nc12 [FORMYCIN] | 6.2 | – | – | –
